Assay [1] deals with Dihydroorotate dehydrogenase (quinone), mitochondrial (Homo sapiens, UniProt Q02127). Briefly: Inhibition of human DHODH assessed as reduction of 2,6-dichloroindophenol by stopped flow spectroscopy. In a few lines: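 Truncated soluble enzyme expressed in E. coli. Steady-state assay: DCIP (0.12 mM) reduction at 600 nm, 5–10 nM enzyme, 0.2 mM L-dihydroorotate, 0.02 mM CoQD, in 100 mM HEPES pH 8.0, 150 mM NaCl, 10% glycerol, 0.1% Triton, 20°C. CoQ-independent oxidase background subtracted; triplicate points per concentration; IC50 from curve fit, ≥2 experiments.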

Assay [2] addresses T1, Dihydroorotate dehydrogenase (Plasmodium falciparum, UniProt Q54A96).
T1 sequence (Q54A96 whole entry): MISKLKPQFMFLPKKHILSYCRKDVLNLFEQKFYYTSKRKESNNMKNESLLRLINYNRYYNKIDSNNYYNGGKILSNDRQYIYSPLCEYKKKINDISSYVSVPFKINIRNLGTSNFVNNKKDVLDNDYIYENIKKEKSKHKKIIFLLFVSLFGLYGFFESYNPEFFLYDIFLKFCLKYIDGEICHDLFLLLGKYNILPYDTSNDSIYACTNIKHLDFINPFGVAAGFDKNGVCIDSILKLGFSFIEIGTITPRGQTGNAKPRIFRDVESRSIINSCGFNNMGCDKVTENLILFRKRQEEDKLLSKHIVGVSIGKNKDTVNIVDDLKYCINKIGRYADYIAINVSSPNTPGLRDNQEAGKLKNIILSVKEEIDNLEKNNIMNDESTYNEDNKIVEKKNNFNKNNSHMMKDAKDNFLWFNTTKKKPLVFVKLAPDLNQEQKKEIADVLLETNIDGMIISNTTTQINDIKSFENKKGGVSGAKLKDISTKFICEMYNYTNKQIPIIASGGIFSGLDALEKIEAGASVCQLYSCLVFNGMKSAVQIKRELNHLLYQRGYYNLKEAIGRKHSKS
The assay can be described thus: Inhibition of Plasmodium falciparum DHODH assessed as reduction of 2,6-dichloroindophenol by stopped flow spectroscopy. An outline of the steps: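 Truncated soluble enzyme expressed in E. coli. Steady-state assay: DCIP (0.12 mM) reduction at 600 nm, 5–10 nM enzyme, 0.2 mM L-dihydroorotate, 0.02 mM CoQD, in 100 mM HEPES pH 8.0, 150 mM NaCl, 10% glycerol, 0.1% Triton, 20°C.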

Assay [3] has as its system Plasmodium falciparum. The assay can be described thus: Antiplasmodial activity against Plasmodium falciparum 3D7 in erythrocytes as [3H]hypoxanthine uptake. The format is functional, organism-based. In a few lines: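 Parasites grown in RPMI-1640 with 20% human type A+ plasma and 2% (w/v) red blood cells; drug-treated infected erythrocytes assayed for [3H]-hypoxanthine uptake. Triplicate points over a range of inhibitor concentrations; EC50 from fit of % proliferation to a Hill-type equation; reported values average at least 2 independent experiments.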

In the next assay the test system is L1210. The assay can be described thus: Cytotoxicity against mouse L1210 cells.
Assay [4] relates to Plasmodium falciparum. Briefly: Antiplasmodial activity against Plasmodium falciparum Dd2 in erythrocytes as [3H]hypoxanthine uptake. To be noted: Dd2, 3 h.
Assay [5] relates to Plasmodium falciparum. Briefly: Antiplasmodial activity against Plasmodium falciparum K1 in erythrocytes as [3H]hypoxanthine uptake. To be noted: K1, 3 h.
Assay [6] relates to Plasmodium falciparum. The assay can be described thus: Antiplasmodial activity against Plasmodium falciparum D6 in erythrocytes as [3H]hypoxanthine uptake. To be noted: D6, 3 h.
For assay [7], the system named is Plasmodium falciparum. The assay can be described thus: Antiplasmodial activity against Plasmodium falciparum HB3 in erythrocytes as [3H]hypoxanthine uptake. To be noted: HB3, 3 h.
Assay [8] concerns Plasmodium falciparum. Briefly: Antiplasmodial activity against Plasmodium falciparum FCR3 in erythrocytes as [3H]hypoxanthine uptake. The conditions noted are these: FCR3, 3 h.

Bounds are passed on as bounds.

Dihydroorotate dehydrogenase (quinone), mitochondrial, sequence (Q02127 whole entry, the tested form may be a part): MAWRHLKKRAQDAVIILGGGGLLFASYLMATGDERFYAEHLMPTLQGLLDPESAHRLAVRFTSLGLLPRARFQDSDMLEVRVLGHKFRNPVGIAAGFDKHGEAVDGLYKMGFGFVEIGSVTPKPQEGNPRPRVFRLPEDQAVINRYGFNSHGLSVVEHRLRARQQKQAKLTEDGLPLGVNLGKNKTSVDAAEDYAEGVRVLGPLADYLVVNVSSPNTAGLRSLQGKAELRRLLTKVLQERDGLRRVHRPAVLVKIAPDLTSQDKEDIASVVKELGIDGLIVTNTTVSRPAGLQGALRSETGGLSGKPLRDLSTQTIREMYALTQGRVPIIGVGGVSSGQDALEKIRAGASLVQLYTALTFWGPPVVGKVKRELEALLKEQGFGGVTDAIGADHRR

The term IC50 denotes the concentration that gives 50% inhibition. `Cc1cc(Nc2ccccc2)n2ncnc2n1`: the IC50 in assay [1] was greater than 200 µM; in assay [2], greater than 100 µM; in the assay with Plasmodium falciparum [3] it was greater than 100 µM.

By EC50 is commonly meant the concentration giving half of the maximal effect. Lower therefore signals higher potency in that assay. For the compound `Cc1cc(Nc2ccc3ccccc3c2)n2ncnc2n1`, the EC50 was greater than 10 µM with L1210; 0.14 µM in the assay with Plasmodium falciparum [4]; 0.14 µM with Plasmodium falciparum [5]; 0.058 µM in the assay on Plasmodium falciparum [6]; 0.1 µM in the assay with Plasmodium falciparum [7]; 0.18 µM with Plasmodium falciparum [8]. The values for the IC50 (in assay [1]; with Plasmodium falciparum [3]) were greater than 200 µM and 0.079 µM, respectively.

For `Cc1nc2ncnn2c(Nc2ccc3ccccc3c2)c1C`, the IC50 in [1] is greater than 200 µM; in assay [2] it was 0.16 µM; with Plasmodium falciparum [3] it was 0.55 µM.

In the case of `Cc1cc(Nc2cc3ccccc3cc2O)n2ncnc2n1`, the IC50 in [1] was greater than 200 µM; in assay [2], 0.33 µM; in the assay on Plasmodium falciparum [3], 1.7 µM.

Regarding `Cc1cc(N(Cc2ccccc2)c2ccc3ccccc3c2)n2ncnc2n1`, the IC50 in assay [1] is greater than 200 µM; in assay [2], 93 µM; in the assay with Plasmodium falciparum [3], 35 µM.

On to `Cc1cc(Nc2cccc3ccccc23)n2ncnc2n1`, for which the figures for the IC50 (in assay [1]; in assay [2]; in the assay on Plasmodium falciparum [3]) were greater than 200 µM, 45 µM and 4.4 µM, respectively.

As for `CCc1cc(Nc2ccc3ccccc3c2)n2ncnc2n1`, the IC50 in [1] is greater than 200 µM; in assay [2], 0.19 µM; with Plasmodium falciparum [3], 0.31 µM.

As to `Cc1cc(Nc2ccc(C(N)=O)cc2)n2ncnc2n1`, the IC50 in assay [1] is greater than 200 µM; in assay [2], greater than 200 µM; in the assay on Plasmodium falciparum [3] it was greater than 50 µM.

Consider `Cc1cc(Nc2ccc3c(=O)cc(C)oc3c2)n2ncnc2n1`, for which the IC50 is greater than 200 µM in assay [1], 2 µM in assay [2] and 0.41 µM in the assay with Plasmodium falciparum [3].

Turning to `Cc1cc(N(C)c2ccc3ccccc3c2)n2ncnc2n1`, the figures for the 50% inhibitory concentration (IC50) (in [1]; in [2]; in the assay with Plasmodium falciparum [3]) were greater than 200 µM, 3 µM and 16 µM, respectively.

Consider `Cc1cc(Nc2ccc3ncccc3c2)n2ncnc2n1`, for which the figures for the IC50 (in [1]; in [2]; in the assay on Plasmodium falciparum [3]) were greater than 200 µM, 1.2 µM and 2.2 µM, respectively.

As for `Cc1cc(Nc2cnc3ccccc3c2)n2ncnc2n1`, the IC50 in [1] was greater than 200 µM; in [2], 1.7 µM; in the assay on Plasmodium falciparum [3] it was 1.6 µM.

On to `Cc1cc(Nc2ccc3cc4ccccc4cc3c2)n2ncnc2n1`, for which the IC50 in assay [1] was greater than 200 µM; in [2], 0.056 µM; in the assay on Plasmodium falciparum [3], 0.19 µM.

Turning to `FC(F)(F)c1cc(Nc2ccc3ccccc3c2)n2ncnc2n1`, the IC50 was greater than 200 µM in assay [1], 0.21 µM in assay [2] and 3.3 µM in the assay on Plasmodium falciparum [3].

The values are drawn from ChEMBL document CHEMBL1150779, “Triazolopyrimidine-based dihydroorotate dehydrogenase inhibitors with potent and selective activity against the malaria parasite Plasmodium falciparum” (J Med Chem, 2008).
